ChEMBL document CHEMBL1122744, “2-Chloroethyl (methylsulfonyl)methanesulfonate and related (methylsulfonyl)methanesulfonates. Antineoplastic activity in vivo” (J Med Chem, 1984)

What was measured:
Mus musculus [1] = test: Mortality by day 5 expressed as number of mice died to the total treated at dose 50 mg/kg in exp1; 0/6; assay type: ADME, organism-based; design: dose 50 mg/kg; conditions: in vivo
[2] = Median survival time of the treated control groups, in which there are no 30-day survivors at dose 50 mg/kg in exp1; assay type: functional
[3] = Median survival time of the untreated control groups, in which there are no 30-day survivors at dose 50 mg/kg in exp1; assay type: functional
[4] = Ratio of number of 60-day survivors to the total treated mice at dose 100 mg/kg in exp2; 0/6; assay type: functional
Mus musculus [5] = test: Change in weight by day 5, obtained by subtracting treated groups of animals minus control groups of animals at dose 50 mg/kg in exp2; assay type: functional
Outline: (§1)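 Mice were inoculated ip with 10^6 P388 leukemia cells on day 0, when treated and control mice weighed 19–22 g. Treatment was given ip once daily on days 1–5, within about 5 min of preparing the solution or suspension. Groups of six (occasionally five) were treated, with 30 untreated inoculated mice as controls. The day-5 weight change is the mean treated change minus the mean control change.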

Mus musculus [6] = test: Mortality by day 5 expressed as number of mice died to the total treated at dose 25 mg/kg in exp1; 0/6; assay type: ADME, organism-based; design: dose 25 mg/kg; conditions: in vivo
[7] = Ratio of median survival times for non-survivors at dose 12 mg/kg in exp2; assay type: functional
Outline: (§2)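 Mice were inoculated ip with 10^6 P388 leukemia cells on day 0. Groups of six (occasionally five) were dosed ip qd on days 1–5 with fresh suspensions; 30 mice served as untreated controls. Deaths were recorded daily up to day 60. T/C% compares the median survival of treated non-survivors (<60 days) with the control median. Medians used grouped data when there were no 30-day survivors, otherwise ungrouped data. t = toxic.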

Mus musculus [8] = test: Median survival time of the treated control groups, in which there are no 30-day survivors at dose 12 mg/kg in exp2; assay type: functional
Mus musculus [9] = test: Mortality by day 5 expressed as number of mice died to the total treated at dose 12 mg/kg in exp2; 0/6; assay type: ADME, organism-based; design: dose 12 mg/kg; conditions: in vivo
Mus musculus [10] = test: Ratio of number of 30-day survivors to the total treated mice at dose 100 mg/kg in exp2*-toxic; 1/6; assay type: ADME, organism-based; design: dose 100 mg/kg; conditions: in vivo, 720 h
[11] = Ratio of number of 30-day survivors to the total treated mice at dose 100 mg/kg in exp1; 1/6; assay type: functional
[12] = Ratio of median survival times for non-survivors at dose 25 mg/kg in exp1; assay type: functional
[13] = Ratio of median survival times for non-survivors at dose 200 mg/kg in exp1; t= toxic; assay type: ADME, organism-based; design: dose 200 mg/kg; conditions: in vivo; outline: as §2
Mus musculus [14] = test: Median survival time of the untreated control groups, in which there are no 30-day survivors at dose 100 mg/kg in exp1; assay type: functional
Mus musculus [15] = test: Mortality by day 5 expressed as number of mice died to the total treated at dose 200 mg/kg in exp1; 5/6; assay type: ADME, organism-based; design: dose 200 mg/kg; conditions: in vivo
Mus musculus [16] = test: Median survival time of the treated control groups, in which there are no 30-day survivors at dose 100 mg/kg in exp1; assay type: functional
Mus musculus [17] = test: Change in weight by day 5, obtained by subtracting treated groups of animals minus control groups of animals at dose 25 mg/kg in exp1.; assay type: functional; outline: as §1
Mus musculus [18] = test: Median survival time of the treated control groups, in which there are no 30-day survivors at dose 100 mg/kg in exp2; assay type: functional
[19] = Ratio of median survival times for non-survivors at dose 50 mg/kg in exp1; assay type: functional; design: unit: %; outline: as §2
[20] = Ratio of median survival times for non-survivors at dose 100 mg/kg in exp2; assay type: functional; outline: as §2
[21] = Ratio of median survival times for non-survivors at dose 25 mg/kg in exp2; assay type: functional; outline: as §2
Mus musculus [22] = test: Mortality by day 5 expressed as number of mice died to the total treated at dose 50 mg/kg in exp2; 0/6; assay type: ADME, organism-based; design: dose 50 mg/kg; conditions: in vivo
[23] = Ratio of median survival times for non-survivors at dose 100 mg/kg in exp1; assay type: functional; design: unit: %; outline: as §2
[24] = Median survival time of the untreated control groups, in which there are no 30-day survivors at dose 25 mg/kg in exp2; assay type: functional
Mus musculus [25] = test: Mortality by day 5 expressed as number of mice died to the total treated at dose 100 mg/kg in exp2; 2/6; assay type: ADME, organism-based; design: dose 100 mg/kg; conditions: in vivo
Mus musculus [26] = test: Change in weight by day 5, obtained by subtracting treated groups of animals minus control groups of animals at dose 100 mg/kg in exp2*-mortality was 5/6 by day 7; assay type: functional
Outline: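 Mice were inoculated ip with 10^6 P388 leukemia cells on day 0 and weighed 19–22 g that day. Compound was given ip once daily on days 1–5, within about 5 min of preparing the solution or suspension, to groups of six (occasionally five). Thirty inoculated untreated mice served as controls. The value is the average weight change of treated mice minus that of controls on day 5.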

Mus musculus [27] = test: Median survival time of the treated control groups, in which there are no 30-day survivors at dose 25 mg/kg in exp2; assay type: functional
Mus musculus [28] = test: Change in weight by day 5, obtained by subtracting treated groups of animals minus control groups of animals at dose 50 mg/kg in exp1.; assay type: functional; outline: as §1
[29] = Ratio of number of 60-day survivors to the total treated mice at dose 100 mg/kg in exp1; 0/6; assay type: functional
Mus musculus [30] = test: Median survival time of the untreated control groups, in which there are no 30-day survivors at dose 100 mg/kg in exp2; assay type: functional
Mus musculus [31] = test: Change in weight by day 5, obtained by subtracting treated groups of animals minus control groups of animals at dose 25 mg/kg in exp2; assay type: functional; outline: as §1
Mus musculus [32] = test: Mortality by day 5 expressed as number of mice died to the total treated at dose 100 mg/kg in exp1; 0/6; assay type: ADME, organism-based; design: dose 100 mg/kg; conditions: in vivo
Mus musculus [33] = test: Change in weight by day 5, obtained by subtracting treated groups of animals minus control groups of animals at dose 200 mg/kg in exp1.; assay type: functional; outline: as §1
Mus musculus [34] = test: Change in weight by day 5, obtained by subtracting treated groups of animals minus control groups of animals at dose 12 mg/kg in exp2; assay type: functional; outline: as §1
Mus musculus [35] = test: Median survival time of the untreated control groups, in which there are no 30-day survivors at dose 12 mg/kg in exp2; assay type: functional
Mus musculus [36] = test: Median survival time of the treated control groups, in which there are no 30-day survivors at dose 25 mg/kg in exp1; assay type: functional
Mus musculus [37] = test: Median survival time of the untreated control groups, in which there are no 30-day survivors at dose 200 mg/kg in exp1; assay type: functional
Mus musculus [38] = test: Change in weight by day 5, obtained by subtracting treated groups of animals minus control groups of animals at dose 100 mg/kg in exp1.; assay type: functional; outline: as §1
Mus musculus [39] = test: Median survival time of the untreated control groups, in which there are no 30-day survivors at dose 25 mg/kg in exp1; assay type: functional
Mus musculus [40] = test: Ratio of median survival times for non-survivors at dose 50 mg/kg in exp2; assay type: functional; outline: as §2
Mus musculus [41] = test: Mortality by day 5 expressed as number of mice died to the total treated at dose 25 mg/kg in exp2; 0/6; assay type: ADME, organism-based; design: dose 25 mg/kg; conditions: in vivo
[42] = Median survival time of the treated control groups, in which there are no 30-day survivors at dose 50 mg/kg in exp2; assay type: functional

Q: Which Mortality (Mus musculus [1]) does the source give for CS(=O)(=O)CS(=O)(=O)OCCBr here?
A: The Mortality was 0.

Q: What about the Median survival time [2] of the same molecule?
A: The Median survival time was 16.7.

Q: What about the Median survival time [3] of the same molecule?
A: Its Median survival time is 10.5.

Q: And the Ratio [4]?
A: Its Ratio is 0.

Q: And the Change in weight (Mus musculus [5])?
A: Its Change in weight is -1.8.

Q: And the Mortality (Mus musculus [6])?
A: Its Mortality is 0.

Q: What about the Ratio [7] of the same molecule?
A: Its Ratio is 98.

Q: What about the Median survival time (Mus musculus [8]) of the same molecule?
A: Its Median survival time is 12.8.

Q: And the Mortality (Mus musculus [9])?
A: The Mortality was 0.

Q: What about the Ratio (Mus musculus [10]) of the same molecule?
A: Its Ratio is 1.

Q: What about the Ratio [11] of the same molecule?
A: Its Ratio is 1.

Q: And the Ratio [12]?
A: Its Ratio is 136.

Q: What about the Ratio [13] of the same molecule?
A: Its Ratio is “Toxic”.

Q: What about the Median survival time (Mus musculus [14]) of the same molecule?
A: Its Median survival time is 10.5.

Q: What about the Mortality (Mus musculus [15]) of the same molecule?
A: The Mortality was 5.

Q: And the Median survival time (Mus musculus [16])?
A: The Median survival time was 23.5.

Q: And the Change in weight (Mus musculus [17])?
A: Its Change in weight is -0.8.

Q: What about the Median survival time (Mus musculus [18]) of the same molecule?
A: Its Median survival time is 7.

Q: What about the Ratio [19] of the same molecule?
A: The Ratio was 159.

Q: And the Ratio [20]?
A: Its Ratio is 54.

Q: And the Ratio [21]?
A: Its Ratio is 123.

Q: And the Mortality (Mus musculus [22])?
A: Its Mortality is 0.

Q: What about the Ratio [23] of the same molecule?
A: The Ratio was 224.

Q: What about the Median survival time [24] of the same molecule?
A: The Median survival time was 13.

Q: What about the Mortality (Mus musculus [25]) of the same molecule?
A: Its Mortality is 2.

Q: What about the Change in weight (Mus musculus [26]) of the same molecule?
A: Its Change in weight is -4.7.

Q: And the Median survival time (Mus musculus [27])?
A: The Median survival time was 16.

Q: And the Change in weight (Mus musculus [28])?
A: Its Change in weight is -2.1.

Q: And the Ratio [29]?
A: Its Ratio is 0.

Q: What about the Median survival time (Mus musculus [30]) of the same molecule?
A: Its Median survival time is 13.

Q: What about the Change in weight (Mus musculus [31]) of the same molecule?
A: Its Change in weight is -1.5.

Q: What about the Mortality (Mus musculus [32]) of the same molecule?
A: Its Mortality is 0.

Q: What about the Change in weight (Mus musculus [33]) of the same molecule?
A: The Change in weight was -5.4.

Q: What about the Change in weight (Mus musculus [34]) of the same molecule?
A: Its Change in weight is 0.3.

Q: And the Median survival time (Mus musculus [35])?
A: Its Median survival time is 13.

Q: What about the Median survival time (Mus musculus [36]) of the same molecule?
A: Its Median survival time is 14.3.

Q: What about the Median survival time (Mus musculus [37]) of the same molecule?
A: Its Median survival time is 10.5.

Q: What about the Change in weight (Mus musculus [38]) of the same molecule?
A: Its Change in weight is -2.9.

Q: And the Median survival time (Mus musculus [39])?
A: The Median survival time was 10.5.

Q: And the Ratio (Mus musculus [40])?
A: The Ratio was 138.

Q: And the Mortality (Mus musculus [41])?
A: The Mortality was 0.

Q: What about the Median survival time [42] of the same molecule?
A: Its Median survival time is 18.
